Marks after values point to notes of the source that are not given here.
T1: Yeast NAD+-specific isocitrate dehydrogenase (IDH) (Saccharomyces cerevisiae, UniProt P28241+P28834)
T1 sequence (P28834 12-360): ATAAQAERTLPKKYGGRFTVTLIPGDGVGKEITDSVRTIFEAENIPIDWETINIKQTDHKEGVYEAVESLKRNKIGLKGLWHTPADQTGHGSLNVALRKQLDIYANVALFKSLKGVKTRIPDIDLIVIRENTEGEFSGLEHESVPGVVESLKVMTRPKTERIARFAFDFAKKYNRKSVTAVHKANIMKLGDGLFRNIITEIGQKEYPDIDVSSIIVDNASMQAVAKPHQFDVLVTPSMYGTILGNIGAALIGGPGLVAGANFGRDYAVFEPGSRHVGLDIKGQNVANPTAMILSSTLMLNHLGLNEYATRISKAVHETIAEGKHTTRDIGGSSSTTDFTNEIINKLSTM
T1 sequence (P28241 16-369): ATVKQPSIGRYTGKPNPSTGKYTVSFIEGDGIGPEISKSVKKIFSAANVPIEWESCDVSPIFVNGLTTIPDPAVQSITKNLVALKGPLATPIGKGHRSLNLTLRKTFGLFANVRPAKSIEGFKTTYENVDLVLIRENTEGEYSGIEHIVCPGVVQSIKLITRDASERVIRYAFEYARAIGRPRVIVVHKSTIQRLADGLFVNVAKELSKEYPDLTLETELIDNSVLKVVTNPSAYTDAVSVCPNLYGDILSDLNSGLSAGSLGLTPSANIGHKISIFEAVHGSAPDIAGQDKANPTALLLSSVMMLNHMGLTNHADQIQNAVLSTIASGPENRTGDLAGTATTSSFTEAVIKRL


What was measured:
[1] = biological target: the molecule itself; experiment: cross-linking
[2] = tested on: Yeast NAD+-specific isocitrate dehydrogenase (IDH); experiment: Kinetic analyses: isocitrate saturation velocity curves of purified IDH enzymes; type: biochemical
In short: (§1)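 His-tagged IDH purified by Ni2+-NTA, stored at −20 °C in elution buffer with 20% glycerol, quantified by A280. Assays at 24 °C used 40 mM Tris-HCl pH 7.4, 4 mM MgCl2 and 0.5 mM NAD+. D-isocitrate was varied 0–5 mM, with or without 100 μM AMP, and NADH formation was followed. Apparent S0.5 and Hill coefficients came from saturation curves, Vmax as maximum velocity per mg, over two independent experiments.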

[3] = biological target: T1, Yeast NAD+-specific isocitrate dehydrogenase (IDH); experiment: as above; type: biochemical; conditions: 100 μM AMP
In short: as §1

Row | Molecule | binding result [1] | Hill coef. with respect to isocitrate, − AMP ([2]; absence of AMP) | Vmax (apparent), + AMP ([2]; isocitrate velocity saturation curve, presence of 100 μM AMP) | Hill coef. with respect to isocitrate, + AMP ([2]; presence of 100 μM AMP) | increase in the apparent affinity for isocitrate in the presence of AMP [3]
1 | IDH2 subunit (natural protein, yeast) ATVKQPSIGRYTGKPNPSTGKYTVSFIEGDGIGPEISKSVKKIFSAANVPIEWESCDVSPIFVNGLTTIPDPAVQSITKNLVALKGPLATPIGKGHRSLNLTLRKTFGLFANVRPAKSIEGFKTTYENVDLVLIRENTEGEYSGIEHIVCPGVVQSIKLITRDASERVIRYAFEYARAIGRPRVIVVHKSTIQRLADGLFVNVAKELSKEYPDLTLETELIDNSVLKVVTNPSAYTDAVSVCPNLYGDILSDLNSGLSAGSLGLTPSANIGHKISIFEAVHGSAPDIAGQDKANPTALLLSSVMMLNHMGLTNHADQIQNAVLSTIASGPENRTGDLAGTATTSSFTEAVIKRL | binds |  |  |  | 
2 | IDH1/IDH2: wild-type yeast NAD+-specific isocitrate dehydrogenase, octamer of IDH1 and IDH2 subunits, histidine tag on IDH1 (protein, left off: histidine tag, C-terminal, kept) chain 1: ATAAQAERTLPKKYGGRFTVTLIPGDGVGKEITDSVRTIFEAENIPIDWETINIKQTDHKEGVYEAVESLKRNKIGLKGLWHTPADQTGHGSLNVALRKQLDIYANVALFKSLKGVKTRIPDIDLIVIRENTEGEFSGLEHESVPGVVESLKVMTRPKTERIARFAFDFAKKYNRKSVTAVHKANIMKLGDGLFRNIITEIGQKEYPDIDVSSIIVDNASMQAVAKPHQFDVLVTPSMYGTILGNIGAALIGGPGLVAGANFGRDYAVFEPGSRHVGLDIKGQNVANPTAMILSSTLMLNHLGLNEYATRISKAVHETIAEGKHTTRDIGGSSSTTDFTNEIINKLSTM chain 2: ATVKQPSIGRYTGKPNPSTGKYTVSFIEGDGIGPEISKSVKKIFSAANVPIEWESCDVSPIFVNGLTTIPDPAVQSITKNLVALKGPLATPIGKGHRSLNLTLRKTFGLFANVRPAKSIEGFKTTYENVDLVLIRENTEGEYSGIEHIVCPGVVQSIKLITRDASERVIRYAFEYARAIGRPRVIVVHKSTIQRLADGLFVNVAKELSKEYPDLTLETELIDNSVLKVVTNPSAYTDAVSVCPNLYGDILSDLNSGLSAGSLGLTPSANIGHKISIFEAVHGSAPDIAGQDKANPTALLLSSVMMLNHMGLTNHADQIQNAVLSTIASGPENRTGDLAGTATTSSFTEAVIKRL |  | 3.1 | 32.3/32.3 (±0.7/0.4) ^b units/mg | 3.5 | ~ 5 fold

Source: article PMC3137751 (Biochemistry, 2010)
